Laboratory results reported in ChEMBL document CHEMBL1122803, “Folate antagonists. 22. Antimalarial and antibacterial effects of 2,4-diamino-6-quinazolinesulfonamides” (1984).
≈ marks a conversion by molar mass, not a printed value.

Assays:
[1] = test system: Staphylococcus aureus; assay: In vitro antibacterial activity against […] U.C-76.; type: functional
Summary of the method: (§1)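 Antibacterial testing in vitro by gradient-plate test. Read-out was the minimum inhibitory concentration, with values exceeding 25 reported as >25.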

[2] = test system: Shigella sonnei; assay: In vitro antibacterial activity against Shigella sonnei C-10.; type: functional; summary of the method: as §1
[3] = test system: Enterococcus faecalis; assay: In vitro antibacterial activity against Streptococcus faecalis MGH-2.; type: functional; summary of the method: as §1
[4] = test system: Plasmodium berghei; assay: Antimalarial activity as change in MST for drug-sensitive Plasmodium berghei infected mice (Mus musculus) at 80mg/kg subcutaneous dose over 72h; type: functional
[5] = test system: Escherichia coli; assay: Tested in vitro against Escherichia coli Vogel. by gradient-plate test; type: functional; summary of the method: as §1
[6] = test system: Plasmodium berghei; assay: Antimalarial activity as change in MST against drug-sensitive Plasmodium berghei infected mice (Mus musculus) at 160 mg/kg subcutaneous dose after 72h; type: functional
[7] = test system: Staphylococcus aureus; assay: In vitro antibacterial activity against […] S 18713.; type: functional; summary of the method: as §1
[8] = test system: Plasmodium berghei; assay: Antimalarial activity as change in MST against drug-sensitive Plasmodium berghei infected mice (Mus musculus) at 20 mg/kg subcutaneous dose after 72h; type: functional
[9] = test system: Mycobacterium tuberculosis; assay: In vitro antibacterial activity against Mycobacterium tuberculosis H37Rv.; type: functional
Summary of the method: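 Mycobacterium tuberculosis tested in vitro by gradient-plate test; minimum inhibitory concentration reported.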

[10] = test system: Pseudomonas aeruginosa; assay: In vitro against Pseudomonas aeruginosa 28. by gradient-plate test; type: functional; summary of the method: as §1
[11] = test system: Plasmodium berghei; assay: Antimalarial activity as change in MST against drug-sensitive Plasmodium berghei infected mice (Mus musculus) at 320 mg/kg subcutaneous dose after 72 hr; type: functional
[12] = test system: Plasmodium berghei; assay: Antimalarial activity as change in MST for drug-sensitive Plasmodium berghei infected mice (Mus musculus) at 40 mg/kg subcutaneous dose over 72hr; type: functional
[13] = test system: Plasmodium berghei; assay: Antimalarial activity as change in MST for drug-sensitive Plasmodium berghei infected mice (Mus musculus) at 640 mg/kg subcutaneous dose over 72 hr; type: functional
[14] = test system: Escherichia coli; assay: Compound was tested in vitro against Escherichia coli Vogel. by gradient-plate test.; type: functional; summary of the method: as §1
[15] = test system: Plasmodium berghei; assay: Antimalarial activity as change in MST for drug-sensitive Plasmodium berghei infected mice (Mus musculus) after 72 hrs at 320 mg/kg subcutaneous dose; type: functional
[16] = test system: Plasmodium berghei; assay: Antimalarial activity as change in MST for drug-sensitive Plasmodium berghei infected mice (Mus musculus) at 40 mg/kg subcutaneous dose over 72 hr; type: functional
[17] = test system: Plasmodium berghei; assay: Antimalarial activity as toxic deaths 2-5 days post infection for drug-sensitive Plasmodium berghei infected mice (Mus musculus) at 640 mg/kg subcutaneous dose over 72 hr; type: functional
Summary of the method: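 P. berghei (drug-sensitive) infected mice dosed once subcutaneously 72 h postinfection, compound in sesame or peanut oil. Read-out is the count of deaths on days 2–5 after infection, attributed to drug toxicity. Five animals per dose level, or 10 where indicated.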

[18] = test system: Pseudomonas aeruginosa; assay: Compound was tested in vitro against Pseudomonas aeruginosa 28. by gradient-plate test.; type: functional; summary of the method: as §1
[19] = test system: Staphylococcus aureus; assay: Compound was tested in vitro against […] S 18713 by gradient-plate test.; type: functional; summary of the method: as §1
[20] = test system: Staphylococcus aureus; assay: Compound was tested in vitro against […] U.C-76. by gradient-plate test.; type: functional; summary of the method: as §1
[21] = test system: Plasmodium berghei; assay: Antimalarial activity as survivor numbers at day 60 for drug-sensitive Plasmodium berghei infected mice (Mus musculus) at 640 mg/kg subcutaneous dose over 72 hr; type: functional
Summary of the method: (§2)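 Mice infected with drug-sensitive P. berghei got one subcutaneous dose in sesame or peanut oil 72 h postinfection. Read-out is the number of mice alive at 60 days postinfection, termed "cured", without subinoculation to confirm parasitological cure. Groups of five per dose, or 10 where indicated.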

[22] = test system: Enterococcus faecalis; assay: Compound was tested in vitro against Streptococcus faecalis MGH-2. by gradient-plate test.; type: functional; summary of the method: as §1
[23] = test system: Plasmodium berghei; assay: Antimalarial activity as survivor number at day 60 for drug-sensitive Plasmodium berghei infected mice (Mus musculus) at 640 mg/kg subcutaneous dose over 72 hr; type: functional; summary of the method: as §2
[24] = test system: Plasmodium berghei; assay: Antimalarial activity as change in MST against drug-sensitive Plasmodium berghei infected mice (Mus musculus) at 160 mg/kg subcutaneous dose after 72 hr; type: functional
[25] = test system: Plasmodium berghei; assay: Antimalarial activity as change in MST for drug-sensitive Plasmodium berghei infected mice (Mus musculus) at 80 mg/kg subcutaneous dose over 72 hr; type: functional
[26] = test system: Plasmodium berghei; assay: In vivo antimalarial activity against drug-sensitive Plasmodium berghei in mice (Mus musculus) after 320 mg/kg subcutaneous dose for 72 hrs as survivors 60 days post infection

SMILES | MIC [1] [µg/mL] | MIC [2] [µg/mL] | MIC [3] [µg/mL] | Delta MST [4] [days] | MIC [5] [µg/mL] | Delta MST [6] [days] | MIC [7] [µg/mL] | Delta MST [8] [days] | MIC [9] [µg/mL] | MIC [10] [µg/mL] | Delta MST [11] [days] | Delta MST [12] [days] | Delta MST [13] [days] | other results
Nc1nc(N)c2cc(S(=O)(=O)Nc3cccc(Br)c3)ccc2n1 | > 25 | > 25 | > 25 | 0.5 | > 25 | 0.5 | > 25 | 0.3 | > 25 | > 25 | 1.7 | 0.3 | 4.1 | –
CCN(CC)CCN(C)S(=O)(=O)c1ccc2nc(N)nc(N)c2c1 | > 25 | > 25 | 20 (≈ 56.7 µM) | – | – | 0.3 | > 25 | – | > 25 | > 25 | – | 0.1 | 0.3 | MIC [14]: > 25 µg/mL
Nc1nc(N)c2cc(S(=O)(=O)N3CCSCC3)ccc2n1 | < 0.25 | 2 (≈ 6.15 µM) | < 0.25 | 3.5 | 2 (≈ 6.15 µM) | 8.3 | < 0.25 | 1.7 | > 25 | > 25 | – | 2.5 | 12.6 | Delta MST [15]: 9.6 days
Cc1c(S(=O)(=O)N(C)C)ccc2nc(N)nc(N)c12 | 2 (≈ 7.11 µM) | 1.5 (≈ 5.33 µM) | < 0.25 | – | < 0.25 | – | 2.5 (≈ 8.89 µM) | – | > 25 | > 25 | – | – | – | Delta MST [16]: 1.1 days; toxic deaths [17]: 5
CN(Cc1ccc(Cl)c(Cl)c1)S(=O)(=O)c1ccc2nc(N)nc(N)c2c1 | > 25 | > 25 | > 25 | 0.5 | > 25 | 0.5 | > 25 | 0.3 | > 25 | > 25 | 4.1 | – | 9.5 | Delta MST [16]: 0.3 days
CN(c1cccc(Cl)c1)S(=O)(=O)c1ccc2nc(N)nc(N)c2c1 | > 25 | > 25 | > 25 | 0.5 | > 25 | 4.5 | > 25 | 0.3 | > 25 | – | 6.9 | 0.3 | 11.9 | MIC [18]: > 25 µg/mL
CN1CCN(S(=O)(=O)c2ccc3nc(N)nc(N)c3c2)CC1 | – | > 25 | 2 (≈ 6.2 µM) | 1.5 | > 25 | 4.4 | – | 0.3 | > 25 | – | – | 1 | 11.8 | MIC [19]: > 25 µg/mL; MIC [20]: 2 µg/mL (≈ 6.2 µM); MIC [18]: > 25 µg/mL; Delta MST [15]: 8.9 days
CN(c1ccccc1)S(=O)(=O)c1ccc2nc(N)nc(N)c2c1 | > 25 | > 25 | > 25 | 3.1 | > 25 | 8.3 | > 25 | 0.5 | > 25 | > 25 | 11.5 | – | 13.9 | Delta MST [16]: 0.5 days
Nc1nc(N)c2cc(S(=O)(=O)N3CCCCC3)ccc2n1 | < 0.25 | 0.5 (≈ 1.63 µM) | < 0.25 | 4.7 | – | 10.2 | < 0.25 | 1.1 | 10 (≈ 32.5 µM) | > 25 | 12.9 | – | – | Delta MST [16]: 4.4 days; MIC [14]: < 0.25 µg/mL; survivors at day 60 [21]: 5
Nc1nc(N)c2cc(S(=O)(=O)Nc3ccc(Cl)cc3)ccc2n1 | – | – | – | 4.9 | – | 9.3 | – | 0.5 | – | – | 14.7 | 0.7 | 13.9 | –
Nc1nc(N)c2cc(S(=O)(=O)Nc3ccc(Cl)c(Cl)c3)ccc2n1 | 2.5 (≈ 6.51 µM) | > 25 | – | 8.1 | > 25 | 10.1 | > 25 | 0.3 | > 25 | > 25 | 9.9 | 3.1 | – | MIC [22]: > 25 µg/mL; survivors at day 60 [21]: 5
CN(C)S(=O)(=O)c1ccc2nc(N)nc(N)c2c1Cl | 15 (≈ 49.7 µM) | 5 (≈ 16.6 µM) | < 0.25 | 12.2 | – | 17 | > 25 | 7.5 | > 25 | > 25 | – | 10.3 | – | MIC [14]: 5 µg/mL (≈ 16.6 µM); survivors at day 60 [23]: 1; Delta MST [15]: 23.9 days
Nc1nc(N)c2cc(S(=O)(=O)N(CCO)CCO)ccc2n1 | – | – | – | 0.5 | – | 1.3 | – | 0.3 | – | – | 4.1 | – | 8.1 | Delta MST [16]: 0.3 days
CCCN(CCC)S(=O)(=O)c1ccc2nc(N)nc(N)c2c1 | – | – | – | – | – | – | – | – | – | – | – | 0.3 | 1.3 | Delta MST [24]: 0.4 days
CCOC(=O)N1CCN(S(=O)(=O)c2ccc3nc(N)nc(N)c3c2)CC1 | 2 (≈ 5.26 µM) | > 25 | 2 (≈ 5.26 µM) | 0.5 | > 25 | 4.1 | > 25 | 0.1 | > 25 | > 25 | 4.7 | 0.2 | – | survivors at day 60 [21]: 4
CC(C)N(C)S(=O)(=O)c1ccc2nc(N)nc(N)c2c1 | – | – | – | – | – | 7.3 | – | 0.5 | – | – | 6.9 | 0.7 | – | Delta MST [25]: 4 days
Nc1nc(N)c2cc(S(=O)(=O)N3CCCC3)ccc2n1 | < 0.25 | > 25 | < 0.25 | 6.9 | 10 (≈ 34.1 µM) | 8.7 | 2 (≈ 6.82 µM) | 0.5 | 10 (≈ 34.1 µM) | – | – | 5 | – | MIC [18]: > 25 µg/mL; survivors at day 60 [21]: 10; survivors at day 60 [26]: 5
Nc1nc(N)c2cc(S(=O)(=O)Nc3ccc4ccccc4c3)ccc2n1 | > 25 | > 25 | 5 (≈ 13.7 µM) | – | > 25 | 1.1 | > 25 | 0.3 | – | > 25 | 1.5 | – | 5.3 | Delta MST [16]: 0.3 days; Delta MST [25]: 0.5 days
Nc1nc(N)c2cc(S(=O)(=O)N3CCCCC3Cc3ccccc3)ccc2n1 (stereo not drawn) | 2 (≈ 5.03 µM) | > 25 | < 0.25 | – | > 25 | 0.3 | > 25 | – | > 25 | > 25 | – | 0.3 | 0.5 | –
CCN(CC)S(=O)(=O)c1ccc2nc(N)nc(N)c2c1Cl | 10 (≈ 30.3 µM) | > 25 | < 0.25 | 4.3 | > 25 | – | > 25 | – | > 25 | > 25 | 18.9 | 2.3 | – | Delta MST [24]: 14.9 days; toxic deaths [17]: 5
Nc1nc(N)c2cc(S(=O)(=O)N3CCC(N4CCCCC4)CC3)ccc2n1 | > 25 | > 25 | > 25 | 0.5 | > 25 | 0.7 | > 25 | – | > 25 | > 25 | 2.1 | 0.3 | 3.9 | –
